Source: PubChem BioAssay (Broad Institute)
E-sel inducer: E-selectin induction in HUVECs, primary screen, imaging, HUVEC, immunofluorescence imaging, single point; activation, % at 7.58 µM; AID 686992, 2013; normalized: neutral wells 0, TNF-alpha wells 100; actives 0.37% (n = 260,000);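 active = mean E-selectin-positive cell signal at least 10% of the positive control, reached in at least 60% of replicates, without over 20% cell loss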
Target sequence (P16581 whole entry, looked up): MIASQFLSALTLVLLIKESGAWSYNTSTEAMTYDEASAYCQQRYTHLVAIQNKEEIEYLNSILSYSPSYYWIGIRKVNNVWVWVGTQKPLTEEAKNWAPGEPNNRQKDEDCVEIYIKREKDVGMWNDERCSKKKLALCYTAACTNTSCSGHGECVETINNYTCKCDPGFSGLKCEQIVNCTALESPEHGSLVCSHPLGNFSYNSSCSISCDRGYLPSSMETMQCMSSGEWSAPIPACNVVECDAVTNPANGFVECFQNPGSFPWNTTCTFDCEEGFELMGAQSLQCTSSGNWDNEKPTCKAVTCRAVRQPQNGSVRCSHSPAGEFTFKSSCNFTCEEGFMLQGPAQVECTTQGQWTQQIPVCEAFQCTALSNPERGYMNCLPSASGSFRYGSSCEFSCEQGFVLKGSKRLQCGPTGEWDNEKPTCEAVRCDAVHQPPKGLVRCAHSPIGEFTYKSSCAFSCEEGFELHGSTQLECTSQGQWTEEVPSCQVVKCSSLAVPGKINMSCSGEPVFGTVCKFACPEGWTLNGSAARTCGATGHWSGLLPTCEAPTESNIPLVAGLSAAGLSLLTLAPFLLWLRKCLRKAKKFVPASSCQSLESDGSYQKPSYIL
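System: HUVEC / Compound: single concentration / Signal: immunofluorescence imaging / Read-out: percent E-selectin-positive cells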
Large screens that a line does not name were inactive. Many of the other results were omitted from the sample, so hits are more common in it than they were.

COc1ccc(S(=O)(=O)Nc2cccc3c2O[C@@H](CN(C)C(=O)Nc2c(C)noc2C)[C@H](C)CN([C@@H](C)CO)C3=O)cc1	none
COCC#Cc1ccc2c(c1)O[C@H](CN(C)S(=O)(=O)c1cccc(F)c1)[C@@H](C)CN([C@@H](C)CO)S2(=O)=O	none
C[C@@H]1CCCCO[C@H](CN(C)C(=O)c2ccccc2)[C@H](C)CN([C@H](C)CO)C(=O)c2cc(NC(=O)C3CCCCC3)ccc2O1	none
C[C@H]1CN([C@@H](C)CO)C(=O)Cc2cc(NC(=O)c3ccncc3)ccc2O[C@@H]1CN(C)C(=O)Nc1ccc(C(F)(F)F)cc1	none
COc1ccc(CN(C)C[C@@H]2Oc3ccc(NC(=O)c4ccncc4)cc3CC(=O)N([C@H](C)CO)C[C@@H]2C)cc1	none
CC(=O)N1[C@H](CO)[C@@H](c2ccccc2)[C@H]1CN(C(=O)NC(C)C)C1CCCC1	none
CC12CCC(=O)N1C(C(=O)Nc1cc(Cl)ccc1N1CCOCC1)CS2 (configuration not stated)	E-sel inducer 135
CCCC(=O)Nc1ccc2c(c1)C(=O)N(C)[C@H]1CC[C@H](CC(=O)NCc3ccccc3)O[C@@H]1CO2	none
COc1cccc(CN2CC3(C2)CN(C(=O)C2CC2)[C@@H](CO)c2c3c3ccc(OC)cc3n2C)c1	none
O=C(C[C@@H]1CC[C@@H](NS(=O)(=O)c2ccc(F)cc2)[C@H](CO)O1)NC1CCCCC1	none
Cc1noc(C)c1NC(=O)Nc1cccc2c1O[C@H](CN(C)Cc1ccc(-c3ccccc3)cc1)[C@@H](C)CN([C@H](C)CO)C2=O	none
C[C@H](CO)N1C[C@H](C)[C@H](CN(C)C(=O)Nc2ccc3c(c2)OCO3)Oc2c(NS(=O)(=O)c3ccc(Cl)cc3)cccc2C1=O	E-sel inducer 50
COc1ccc(S(=O)(=O)Nc2cccc3c2O[C@H](CN(C)C(=O)Nc2c(C)noc2C)[C@H](C)CN([C@H](C)CO)C3=O)cc1	E-sel inducer 96
Cc1cccc(C)c1NC(=O)C1C(c2ccc3c(c2)OCO3)=Nc2ccccc2N1C(=O)c1ccccn1 (configuration not stated)	E-sel inducer 119.4
COc1ccccc1CN1CC(C(=O)N(C)CCCn2nc(C)cc2C)CCC1=O (configuration not stated)	none
C[C@@H]1CN([C@@H](C)CO)C(=O)c2cccc(NS(=O)(=O)c3ccccc3)c2O[C@H]1CN(C)S(=O)(=O)c1ccc(Cl)cc1	none
C[C@@H]1CN([C@@H](C)CO)C(=O)c2cc(NC(=O)c3ccncc3)ccc2O[C@@H]1CN(C)Cc1ccc(Oc2ccccc2)cc1	none
C[C@@H]1CCCCO[C@H](CN(C)C(=O)CCCN(C)C)[C@@H](C)CN([C@@H](C)CO)C(=O)c2cc(NC(=O)Nc3ccccc3)ccc2O1	none
C[C@H]1CN([C@@H](C)CO)C(=O)c2cc(NC(=O)Cn3cnnn3)ccc2O[C@@H]1CN(C)Cc1ccc2c(c1)OCO2	E-sel inducer 38
COc1ccc(CNC(=O)Cn2ccc(N)nc2=O)cc1	E-sel inducer 39
COc1ccccc1NC(=O)N1C[C@@H]2[C@H](c3ccccc31)[C@H](CO)N2Cc1ccccc1F	none
CO[C@@H]1CN(C)C(=O)c2ccc(NC(=O)C3CCOCC3)cc2OC[C@@H](C)N(C(C)=O)C[C@H]1C	none
C[C@H]1CN([C@@H](C)CO)C(=O)c2cc(NC(=O)Cn3cnnn3)ccc2O[C@@H]1CN(C)Cc1ccc(Oc2ccccc2)cc1	E-sel inducer 48
C[C@@H]1CN([C@@H](C)CO)C(=O)Cc2cc(NC(=O)Cc3cn(C)c4ccccc34)ccc2O[C@H]1CN(C)Cc1ccc(C(F)(F)F)cc1	E-sel inducer 61
COc1ccccc1C1c2[nH]c3ccccc3c2C[C@H]2C(=O)N(C3CCN(Cc4ccccc4)CC3)CC(=O)N12 (some centres not stated)	none
COc1ccc(CNC(=O)Cn2cc(C)c(=O)[nH]c2=O)cc1	none
CCOC(=O)Cn1cc(C#N)c2ccccc21	none
C[C@@H]1CN([C@@H](C)CO)C(=O)Cc2cc(NC(=O)C3CC3)ccc2O[C@@H]1CN(C)C(=O)Nc1cccc2ccccc12	none
COc1ccccc1CN1CC(C(=O)N(CCO)Cc2cccs2)CCC1=O (configuration not stated)	none
COc1ccccc1NC(=O)N[C@@H]1CC[C@H](CCNS(=O)(=O)c2ccc(F)cc2)O[C@@H]1CO	none
CC(C)c1ccc(N(C(=O)c2ccco2)C(C(=O)NC2CCCC2)c2ccncc2)cc1 (configuration not stated)	none
O=C(c1ccccc1)c1ccc2ccccc2c1	none
CCOc1cc(N2CCOCC2)c(OCC)cc1NC(=O)c1ccc(NC(C)=O)cc1	none
Cc1ccc(S(=O)(=O)Nc2cccc3c2O[C@H](CN(C)C(=O)Nc2ccc4c(c2)OCO4)[C@@H](C)CN([C@@H](C)CO)C3=O)cc1	none
COC(=O)c1ccccc1NC(=O)CSc1nncn1C	none
CC1CCc2nc3ccc(S(=O)(=O)N4CCC(C(=O)O)CC4)cc3c(C(=O)O)c2C1 (configuration not stated)	none
CN(C)C(=O)c1ccc(-c2ccc([C@@H]3[C@@H](CO)N4C(=O)CN(C(=O)C5CC5)C[C@@H]34)cc2)cc1	none
Cc1ccccc1NC(=O)c1ccc2nccnc2c1	none
C[C@H](CO)N1C[C@H](C)[C@@H](CN(C)C(=O)Nc2ccccc2)Oc2cc(C#CC3(O)CCCC3)ccc2S1(=O)=O	none
O=C1[C@@H]2Cc3c([nH]c4ccccc34)C(c3ccc([N+](=O)[O-])cc3)N2C(=O)CN1C1CC1 (some centres not stated)	none
O=C(Nc1ccccc1)N1CC(=O)N2[C@H](C1)[C@@H](c1ccc(C#CC3CCCC3)cc1)[C@@H]2CO	none
C[C@@H]1CN([C@H](C)CO)C(=O)c2cc(NC(=O)CCN3CCOCC3)ccc2O[C@H]1CN(C)C(=O)Nc1ccccc1	none
COc1cc(C2SCCS2)cc(Br)c1Oc1ncccc1[N+](=O)[O-]	E-sel inducer 61
COCC(=O)N1[C@H](CO)[C@@H]2c3ccccc3N(C(=O)c3ccncc3)C[C@@H]21	none
COc1ccc(CN(C)C[C@@H]2OCCCC[C@@H](C)Oc3ccc(NC(=O)NC(C)C)cc3C(=O)N([C@H](C)CO)C[C@H]2C)cc1	none
Cc1ccc(NS(=O)(=O)c2c(C)[nH]c(C)c2C(=O)N2CCCC2)cc1Cl	none
C[C@H](CO)N1C[C@H](C)[C@H](CN(C)C(=O)Nc2ccc3c(c2)OCO3)Oc2c(NS(=O)(=O)c3ccc(F)cc3)cccc2C1=O	none
C[C@@H]1CN([C@@H](C)CO)C(=O)c2cccc(NC(=O)C3CC3)c2O[C@@H]1CN(C)CC1CCCCC1	none
CCCc1cn(CC[C@@H]2CC[C@H](NC(=O)Cc3cccnc3)[C@@H](CO)O2)nn1	none
CN(C)CCCNC(=O)C[C@H]1CC[C@H]2[C@@H](COC[C@@H](O)CN2CC2CC2)O1	none
O=C(N[C@@H]1CC[C@H](CCn2cc(-c3ccccn3)nn2)O[C@H]1CO)c1ccc(F)cc1	none
COc1ccc(NC(=O)N(C)C[C@H]2Oc3ccc(NC(=O)c4ccncc4)cc3CC(=O)N([C@@H](C)CO)C[C@H]2C)cc1	none
C[C@H]1CCCCO[C@H](CN(C)C(=O)c2ccccc2)[C@@H](C)CN([C@@H](C)CO)C(=O)c2cc(NC(=O)CCC(F)(F)F)ccc2O1	none
N/C(=N\OC(=O)COc1ccc(Br)cc1Cl)c1ccncc1	none
CC(=O)NNc1ncnc2ccccc12	none
Cc1cccc(C(=O)NCC(=O)Nc2ccncc2)c1	none
COc1ccc(NC(=O)N(C)C[C@H]2Oc3ccc(N(C)C)cc3CC(=O)N([C@H](C)CO)C[C@@H]2C)cc1	E-sel inducer 327
CCCNC(=O)N1[C@H](CO)[C@H](c2ccc(-c3ccccc3F)cc2)[C@@H]1C#N	none
